Reference: ChEMBL document CHEMBL1649111, “Restoration of susceptibility of intracellular methicillin-resistant Staphylococcus aureus to beta-lactams: comparison of strains, cells, and antibiotics” (Antimicrob Agents Chemother, 2008)

Key:
[1] = Chemical stability of the compound assessed as compound remaining after 24 hrs in PBS buffer by HPLC analysis at pH 7.4; assay type: physicochemical; details: read-out: Activity
Outline: (§1)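 Drug at 50 mg/liter initial concentration incubated 24 h at 37°C in buffered medium at pH 7.4 or 5.5. Remaining drug measured by HPLC signal disappearance; mobile phase 25 mM phosphate buffer pH 6.7 with acetonitrile (75:25).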

[2] = Chemical stability of the compound assessed as compound remaining after 24 hrs PBS buffer by HPLC analysis at pH 5.5; assay type: physicochemical; details: read-out: Activity; outline: as §1
THP-1 = assay: Ratio of intracellular to extracellular drug level in human THP1 cells at 250 mg/L after 24 hrs; assay type: ADME, cell-based; details: thp-1, 24 h
Outline: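 THP-1 cells incubated 24 h at 250 mg/liter extracellular drug. Cell lysates assayed microbiologically with MSSA ATCC 25923; content expressed per mg total protein. Cellular/extracellular ratio calculated assuming cell volume of 5 μl per mg protein.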

remaining at 24 h [1]	remaining at 24 h [2]	Ratio (THP-1)	Compound
39.3%	30.5%	0.05	C[C@@H](O)[C@H]1C(=O)N2C(C(=O)O)=C(SCCN=CN)C[C@H]12 [IMIPENEM ANHYDROUS]
49.3%	40.3%	0.2	C[C@@H](O)[C@H]1C(=O)N2C(C(=O)O)=C(S[C@@H]3CN[C@H](C(=O)N(C)C)C3)[C@H](C)[C@H]12 [MEROPENEM]

Compound	remaining at 24 h [1]	remaining at 24 h [2]	Ratio (THP-1)
Cc1onc(-c2ccccc2)c1C(=O)N[C@@H]1C(=O)N2[C@@H]1SC(C)(C)[C@@H]2C(=O)O [OXACILLIN]	94.2%	91.8%	0.2
